# Measurements taken from article PMC12065821 (Scientific Reports, 2025).
# Legend:
# [1] = test system: human kidney proximal tubular HK-2 cells; settings: identical dose of 0.75 mM; cited from earlier work
# [2] = cited from earlier work
# [3] = rats; CMS and formed colistin; cited from earlier work
# [4] = test system: rats; test: Maximal tolerability dose; type: in vivo; settings: intraperitoneal
# [5] = test system: rats; test: Renal histological examination; type: in vivo; settings: rat kidney; for histological lesions during the first 2 h: PAS stain; for maximal SQS: mean ± SD, SD
# [6] = test system: rats; test: Kidney injury biomarkers: plasma CR and BUN; type: in vivo; settings: rat plasma, mean ± SD
# In short: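 Rats (male Sprague-Dawley) received one i.p. injection in saline, with a saline control group. Plasma came from serial heparinised jugular-vein samples, plus blood taken at sacrifice in a second cohort. Creatinine and blood urea nitrogen were measured on an automatic biochemical analyser. Peak levels and times to peak were taken from the time profiles and given as mean ± SD.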
# [7] = PK-TD model, PK component; type: in vivo; settings: rats, single i.p. CMS 10 mg/kg CBA, one-compartment PK-TD model, mean ± SD
# In short: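 Plasma prodrug and formed colistin/colistin B concentrations after i.p. dosing were fitted by a compartmental model. The final model used one compartment each for prodrug and formed drug, a conversion rate constant, and linear first-order total clearance from both. Fit was judged by R², AIC, BIC and visual inspection. Estimates are mean ± SD.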
# [8] = test system: patients; settings: meta-analyses; cited from earlier work
# [9] = test system: rats; test: PK-TD model, TD component; type: in vivo; settings: i.p., mean ± SD
# In short: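 Plasma creatinine and BUN time courses were linked to plasma colistin/colistin B through an indirect hypothetical effect compartment. K_e is the rate constant from the central to the effect compartment. The effect was linear: E = E₀ + S·C_e, with E₀ the pre-dose baseline. T_lag was calculated as 1/K_e. Fit was judged by R², AIC, BIC and visual inspection. Parameters are mean ± SD.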
# [10] = Plasma PK of CMS/CMS-E2 and formed colistin/colistin B; type: in vivo, rats; settings: rat plasma, LC-MS/MS, NCA, mean ± SD
# In short: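 Male Sprague-Dawley rats were dosed once i.p. in saline, and serial jugular-vein blood was taken before and after dosing. Blood was heparinised (1%), spun at 4,982 × g for 10 min at 4 °C, and plasma stored at −70 °C. Plasma (40 µL) went through WCX solid-phase extraction with polymyxin B1 internal standard, then LC-MS/MS. Prodrug was total (acid-hydrolysed) minus free analyte. […] Values are mean ± SD, compared by Wilcoxon rank sum.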
# [11] = physiologically-based PK model; cited from earlier work
# [12] = Kidney PK of CMS/CMS-E2 and formed colistin/colistin B; type: in vivo, rats; settings: for Cmax CMS/CMS-E2 in kidneys: mean ± SD, SD
# In short: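 Male Sprague-Dawley rats (300 ± 15 g) got one i.p. dose in saline. At each sampling time rats were anaesthetised with tiletamine-zolazepam (40 mg/kg) and killed, and the left kidney was frozen at −70 °C. Kidney cortex was homogenised in saline (1:10 m/v, 1% BSA). Samples went through WCX solid-phase extraction with polymyxin B1 internal standard, then LC-MS/MS. Prodrug was calculated as total (after […] sulfuric acid hydrolysis) minus free colistin/colistin B. Parameters came from non-compartmental analysis.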
# [13] = single i.p. CMS or CMS-E2 20 mg/kg CBA
# [14] = rat kidney cortex, single i.p. CMS or CMS-E2 20 mg/kg CBA, LC-MS/MS, NCA
substance,measurement,setting,value
colistin A,apoptotic effect relative to colistin B,[1],three times
same,plasma protein binding,[2],56.6 ± 9.25%
colistin methanesulphonate [CMS],t1/2 in prior reports,[3],20 to 40 min
same,maximal tolerability dose,[4],20 mg/kg CBA
same,histological lesions during the first 2 h,[5]; single i.p. CMS 10 mg/kg CBA,No obvious histological lesion
same,histological lesions during the first 2 h,[5]; [13],No obvious histological lesion
same,recovery of histological damage at 8 h,[5]; single i.p. CMS 10 mg/kg CBA,most of the damage was completely recovered
same,maximal SQS,[5]; single i.p. CMS 10 mg/kg CBA,2.00 ± 0.00
same,recovery of histological damage at 24 h,[5]; single i.p. CMS 20 mg/kg CBA,all damage was completely recovered
same,maximal SQS,[5]; [13],3.00 ± 0.00
same,peak BUN level,[6]; single i.p. CMS 10 mg/kg CBA,8.09 ± 1.66 mmol/L
same,peak CR level,[6]; single i.p. CMS 10 mg/kg CBA,31.3 ± 5.41 µmol/L
same,time of peak BUN,[6]; single i.p. CMS 10 mg/kg CBA,5.00 ± 0.00 h
same,time of peak CR level,[6]; single i.p. CMS 10 mg/kg CBA,2.67 ± 1.70 h
same,peak BUN level,[6]; [13],17.8 ± 3.83 mmol/L
same,peak CR level,[6]; [13],93.1 ± 29.8 µmol/L
same,time of peak BUN,[6]; [13],7.82 ± 1.34 h
same,time of peak CR level,[6]; [13],5.36 ± 1.30 h
same,CLCMS/CMS-E2 (total body clearance),[7],5.14 ± 0.196 mL/min/kg
same,Ka CMS/CMS-E2 (absorption rate),[7],2.02 ± 0.260 h⁻¹
same,V (volume of distribution),[7],194 ± 12.8 mL/kg
same,incidence of CMS-associated nephrotoxicity,[8],up to 48%
same,S (slope between colistin/colistin B concentration in effect compartment and CR),[9]; E = E0 + S·Ce,20.9 ± 9.13 mmol/g
same,"Ke (rate from colistin/colistin B central compartment to effect compartment), BUN","[9]; indirect link PK-TD model, effect = BUN",0.157 ± 0.100 h⁻¹
same,"Ke (rate from colistin/colistin B central compartment to effect compartment), CR","[9]; indirect link PK-TD model, effect = plasma CR",0.833 ± 0.555 h⁻¹
same,"Tlag (lag time), BUN","[9]; reciprocal of Ke, effect = BUN",8.45 ± 4.08 h
same,"Tlag (lag time), CR","[9]; reciprocal of Ke, effect = plasma CR",1.73 ± 1.22 h
same,AUC0-inf CMS/CMS-E2 in plasma,[10]; single i.p. CMS 10 mg/kg CBA,30.7 ± 0.763 mg·h/L
same,CL/F CMS/CMS-E2,[10]; single i.p. CMS 10 mg/kg CBA,5.42 ± 0.132 mL/min/kg
same,Cmax CMS/CMS-E2 in plasma,[10]; single i.p. CMS 10 mg/kg CBA,21.4 ± 0.727 mg/L
same,Tmax CMS/CMS-E2 in plasma,[10]; single i.p. CMS 10 mg/kg CBA,20 ± 7.08 min
same,Vd/F CMS/CMS-E2,[10]; single i.p. CMS 10 mg/kg CBA,213 ± 36.2 mL/kg
same,t1/2 CMS/CMS-E2 in plasma,[10]; single i.p. CMS 10 mg/kg CBA,27.2 ± 4.08 min
same,AUC0-inf CMS/CMS-E2 in plasma,[10]; [13],149 ± 69.6 mg·h/L
same,CL/F CMS/CMS-E2,[10]; [13],2.99 ± 2.02 mL/min/kg
same,Cmax CMS/CMS-E2 in plasma,[10]; [13],39.5 ± 13.7 mg/L
same,Tmax CMS/CMS-E2 in plasma,[10]; [13],78 ± 27.5 min
same,Vd/F CMS/CMS-E2,[10]; [13],266 ± 81.6 mL/kg
same,t1/2 CMS/CMS-E2 in plasma,[10]; [13],76.4 ± 33.4 min
same,renal CMS conversion,[11],< 1%
same,Tmax CMS/CMS-E2 in kidneys,"[12]; rat kidney cortex, single i.p. CMS 10 mg/kg CBA, LC-MS/MS, NCA",2 h
same,Cmax CMS/CMS-E2 in kidneys,"[12]; rat kidney cortex, single i.p. CMS 10 mg/kg CBA, LC-MS/MS",64.2 ± 38.1 µg/g
same,AUC0-inf CMS/CMS-E2 in kidneys,[12]; [14],1620 µg·h/g
same,Tmax CMS/CMS-E2 in kidneys,[12]; [14],4 h
same,t1/2 CMS/CMS-E2 in kidneys,[12]; [14],61.8 min
same,Cmax CMS/CMS-E2 in kidneys,"[12]; rat kidney cortex, single i.p. CMS or CMS-E2 20 mg/kg CBA, LC-MS/MS",281 ± 92.8 µg/g
same,"CMS concentration in renal tissue at 6, 8 h","[12]; rat kidney, single i.p. CMS 10 mg/kg CBA, LC-MS/MS",below the lower limit
same,CMS concentration in renal tissue at 24 h,"[12]; rat kidney, single i.p. CMS 20 mg/kg CBA, LC-MS/MS",below the lower limit
same,"Kidney/plasma ratio of Cmax, CMS/CMS-E2","[12]; rats, single i.p. CMS or CMS-E2 20 mg/kg CBA",7.11
